MsrA inh = inhibitors of bovine MsrA. 0.75% of 360,000 active. AID 651718. inhibition, % at 15.5 µM. purified bovine MsrA, absorbance read-out;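 also: 0% = vehicle wells with enzyme and 100% = reference inhibitor wells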
bovine MsrA act = activates bovine MsrA enzyme. 0.3% of 360,000 active. activation, % at 10.6 µM. purified bovine MsrA, absorbance read-out; in the data active = activation above about 7.5%;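 also: 0% = vehicle and 100% = reference activator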
A1 inh = inhibitors of the anti-apoptotic protein A1, read as caspase activation; caspase activation, % (concentration not given with the values); 0.066% of 330,000 active; MEF A1-2A-BIM cells, Caspase-Glo 3/7 luminescence, 3 h; percent of clofoctol response, vehicle zero;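 active = over half of replicate activation scores above 10%, or exactly half above 10 with the replicate mean above 10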
procasp3 activ = activators of human procaspase-3 | recombinant procaspase-3 D3A, Ac-DEVD-pNA absorbance 405 nm | activation, % at 8.5 µM | 0.11% of 330,000 active | P42574;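 active = activation above the mean of all tested compounds plus 3 SD, cut at about 21% in these data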;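 also: 0% = DMSO alone and 100% = DMSO wells spiked with extra 5 µM PC-3 D3A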
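material = Procaspase-3 D3A mutant | probe or stimulus = Ac-DEVD-pNA | compound = single dose, 8.5 µM nominal compound, 0.8% DMSO | timing = 1 h preincubation, 2 h reaction | measured by = 405 nm absorbance of p-nitroaniline, reads at 0 and 120 min | benchmarks = DMSO-only low control, 5 µM PC-3 D3A high control | repeats = singlicate, each compound tested once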
procasp7 counter = counter-screen: procaspase-7 (human) activation. 0.093% of 330,000 active. P55210. recombinant procaspase-7, Ac-DEVD-pNA absorbance 405 nm; D23A/D198A/D206A triple mutant, cannot self-cleave; scale: DMSO 0, 5 µM enzyme 100. activation, % at 8.5 µM;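 active = percent activation above the screen-wide mean plus 3 SD, cut at about 25% in these data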
Target sequence (P55210 whole entry D23A/D198A/D206A): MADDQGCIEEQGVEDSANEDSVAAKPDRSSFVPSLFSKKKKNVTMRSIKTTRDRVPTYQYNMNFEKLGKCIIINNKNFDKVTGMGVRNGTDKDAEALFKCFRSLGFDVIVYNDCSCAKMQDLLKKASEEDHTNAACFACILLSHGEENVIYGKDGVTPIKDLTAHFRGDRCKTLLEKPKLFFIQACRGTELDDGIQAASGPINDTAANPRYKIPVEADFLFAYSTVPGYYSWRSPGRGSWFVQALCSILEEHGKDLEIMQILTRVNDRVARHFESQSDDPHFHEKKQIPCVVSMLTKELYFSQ
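Test system: Procaspase-7 triple mutant (PC-7 D3A). Also added: Ac-DEVD-pNA substrate, 400 µM as added. Schedule: 1 h enzyme–compound preincubation and 2 h substrate reaction, both 25 °C. Signal: p-Nitroaniline absorbance at 405 nm, read at 0 and 120 min. Control set: low DMSO alone, high DMSO plus 5 µM PC-7.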
MsrA conf = bovine MsrA inhibition, confirmed; shares compounds with MsrA inh; purified bovine MsrA, absorbance read-out; inhibition, % at 15.5 µM; 41% of 2,300 active; AID 651822;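 also: coupled to thioredoxin reductase with NADPH and selenocystamine and DMSO as substrate; 0% = vehicle only and 100% = full effect of reference inhibitor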
Active calls of the source: *; · = no result given. Compounds with a hit are over-represented: about 1.2% of the library has one in this group of screens. Rule as the data show it, unless noted: active = inhibition above about 4.5%; inactive = the rest.

SMILES | MsrA inh | bovine MsrA act | A1 inh | procasp3 activ | procasp7 counter | MsrA conf
Cc1ccc(N2C(=O)C3CCC(C)(C2=O)C3(C)C)cc1 (configuration not stated) | 0.1 | -1.7 | -0.3 | -2.3 | 14.1 | ·
CC(Nc1cc(N2CCN(S(C)(=O)=O)CC2)ccc1[N+](=O)[O-])c1ccccc1 (configuration not stated) | 24.2* | -3.3 | 0.7 | -25.0 | -3.6 | 19.7*
O=c1ccc2ccccc2c2ccccc12 | 0.7 | -16.2 | · | · | · | ·
Cc1cc(C(=O)N/N=C/c2ccc[nH]2)n[nH]1 | 5.3* | -5.9 | -0.2 | 0.4 | -4.5 | 4.1
COc1ccc(/C=N/N2C(=O)C3C4C=CC(C4)C3C2=O)cc1[N+](=O)[O-] (configuration not stated) | 8.4* | -10.6 | 0.3 | 3.4 | 1.5 | 8.2*
O=C(NCc1ccccc1)[C@@H]1CCCN1C(=O)[C@@H]1CCCN1C(=O)c1cccs1 | -0.7 | -0.7 | · | · | · | ·
COC(=O)C1=C(C)N(Cc2cccc(C(F)(F)F)c2)C(=NCc2ccc(OC)cc2)NC1c1ccccc1C(F)(F)F (configuration not stated) | -0.5 | · | · | · | · | ·
C#CCOC(=O)/C(=C/C=C/c1ccccc1)NC(=O)c1ccccc1 | 5.2* | -6.1 | -0.3 | -2.3 | -1.1 | 3.4
COC(=O)C1=C(C)N(Cc2cccc(C(F)(F)F)c2)C(=NCc2ccc3c(c2)OCO3)NC1c1cccc(F)c1 (configuration not stated) | -2.5 | · | · | · | · | ·

Screening results: PubChem BioAssay, several laboratories
